# Assay outcomes (PubChem BioAssay)
# Hits are enriched below; roughly 2.5% of the tested compounds scored in any of these assays.
# Vif imaging = inhibitors of HIV Vif. AID 602346. inhibition, % at 7.49 µM. HEK293T cells, Vif self-association by quenched fluorescence, imaging, 24 h. 340,000 tested, 0.35% active; in the data active means inhibition above about 50%, passing the limit was not always enough; inconclusive means no clear call, values can overlap the other calls; inactive means below about 31%
# H9c2 TAG inh = triacylglycerol accumulation inhibition. H9c2 cells, Nile Red lipid (TAG) fluorescence; cells loaded with 200 µM oleic acid. AID 651582. 230,000 tested, 0.66% active. inhibition, % at 12.5 µM;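 active means pattern-corrected inhibition of lipid staining of at least 50% with the nuclear-stain viability signal not falling by more than 50%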;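 further: 0% = DMSO wells and 100% = triacsin C control wells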
# SMARCA2 act = increases SMARCA2 function in MMTV reporter cells; MG213 cells, MMTV-luciferase reporter, dexamethasone, overnight; activation, % at 9.1 µM; 370,000 tested, 1% active; AID 652017; in the data active means activation above about 7.8%;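 further: 0% = vehicle wells and 100% = reference activator wells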
# SR-BI HDL uptake = blocks mouse SR-BI lipid uptake from DiI-HDL. Q61009. ldlA[mSR-BI] CHO cells, DiI-HDL uptake fluorescence, 3 h. inhibition, % at 12.5 µM. 320,000 tested, 0.96% active. AID 488896;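 active means mean replicate inhibition of at least 70% and a set share of replicates each scoring 70 or more; inconclusive means meets just one of the two criteria; inactive means fails both criteria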;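 further: 0% = median of neutral control wells and 100% = median of positive control wells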
# Target sequence (Q61009 whole entry, looked up): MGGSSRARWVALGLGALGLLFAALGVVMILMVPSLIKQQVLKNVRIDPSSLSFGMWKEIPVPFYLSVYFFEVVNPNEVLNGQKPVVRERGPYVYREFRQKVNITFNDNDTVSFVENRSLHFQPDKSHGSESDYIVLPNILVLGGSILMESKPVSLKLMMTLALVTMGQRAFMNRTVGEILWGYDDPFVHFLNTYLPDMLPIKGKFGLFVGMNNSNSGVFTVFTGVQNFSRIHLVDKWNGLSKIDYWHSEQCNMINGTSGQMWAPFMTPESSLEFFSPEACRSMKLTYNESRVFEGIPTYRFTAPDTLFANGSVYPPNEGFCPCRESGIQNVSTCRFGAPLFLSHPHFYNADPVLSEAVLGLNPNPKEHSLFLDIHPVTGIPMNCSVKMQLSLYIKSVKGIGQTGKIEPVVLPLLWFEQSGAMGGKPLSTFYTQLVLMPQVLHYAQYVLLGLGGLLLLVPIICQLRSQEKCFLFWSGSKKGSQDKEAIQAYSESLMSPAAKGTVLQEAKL
# SR-BI DiI-HDL act = enhances SR-BI lipid uptake from DiI-HDL; CHO ldlA[mSR-BI] cells, DiI-HDL uptake fluorescence, 3 h; 100 = double the neutral-control signal; activation, % at 12.5 µM; 320,000 tested, 0.096% active; AID 504775;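 active means mean replicate activation of at least 60% and every replicate at or above 60%; inconclusive means mean or all-replicate condition met, but not both; inactive means mean below 60% and not all replicates reaching 60%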;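 further: 0% = median plate neutral-control signal and 100% = twice that signal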
#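 Assay system: LDL receptor-deficient CHO ldlA cells overexpressing murine SR-BI / Medium: BSA-supplemented, HEPES-buffered Ham's F12, pH 7.4 / Probe or stimulus: DiI-labelled HDL at 10 µg/mL final / Timing: compound with DiI-HDL co-incubation, 3 h at 37 °C / Technique: bottom-read cell fluorescence after medium removal, ex 550/em 595 nm / Measure: HDL uptake via cellular fluorescence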
# SMARCA2 conf = confirmation of SMARCA2 (BRM) function activators; 3,500 tested, 30% active; AID 652260; shares compounds with SMARCA2 act; activation, % at 9.1 µM; MG213 cells, MMTV-luciferase with dexamethasone, luminescence, overnight; MG213 cells expressing E1A, Rb sequestered; DMSO wells 0%, reference activator 100%;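 active means activation above its plate's cutoff, the mean activation of tested wells plus 3 SD, cut at about 7.9% in these data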
# VP16 Luc act = counter-screen for SMARCA2 activators: GAL4-VP16 luciferase reporter activation; activation, % at 9.1 µM; shares compounds with SMARCA2 act; AID 686939; HEK293 GAL4-VP16 pG5luc reporter, luciferase luminescence; scaled: DMSO wells 0%, SAHA wells 100%; 3,500 tested, 41% active;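 active means activation above the solvent-only control well mean plus 3 SD, averaged across control plates, cut at about 5.2% in these data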
# An asterisk follows results filed as active; ? = inconclusive; . = not tested or not shown.
SMILES,Vif imaging,H9c2 TAG inh,SMARCA2 act,SR-BI HDL uptake,SR-BI DiI-HDL act,SMARCA2 conf,VP16 Luc act
Cc1ccc(SCC(=O)Nc2ccc(N3CCN(C)CC3)c(F)c2)cc1,5.3,27.3,10.6*,-32.0,32.0,4.7,3.7
Cc1ccc(-c2cnc3ccccc3n2)cc1C,-5.2,.,8.2*,-4.9,4.9,3.0,9.4*
COC(=O)c1ccccc1S(=O)(=O)NC(=O)[C@H]1O[C@@H](n2ccc(=O)[nH]c2=O)[C@H](O)[C@@H]1O,.,.,-0.8,.,.,.,.
O=C(Nc1ccc(Br)cc1)c1cccc(-n2cnnn2)c1,14.4,.,-1.8,32.3,-32.3,.,.
COC(=O)C1=C(C)N(Cc2cccc(C(F)(F)F)c2)C(=NCc2cc(OC)c(OC)c(OC)c2)NC1c1cccc(Cl)c1 (stereo not given),.,.,-3.4,.,.,.,.
CC(=O)Nc1cccc(-c2cc(NC=O)c3ncc(-c4cccc(C(C)=O)c4)n3c2)c1,-5.3,37.6,11.0*,.,.,3.3,6.5*
Cc1nn(C)cc1CNC(=O)Nc1ccc(Cl)c(Cl)c1,-9.2,16.5,8.0*,7.8,-7.8,6.6,6.9*
O=C1c2cccc3c([N+](=O)[O-])ccc(c23)C(=O)N1c1ccccn1,112.9*,31.1,14.2*,-14.4,14.4,-15.7,6.5*
CN1CCN(C(=O)c2cccc(-c3cnc4cnc(-c5ccccc5Oc5ccccc5)cn34)c2)CC1,-7.6,136.8,9.5*,.,.,1.4,1.9
c1ccc(C2=Nc3ccccc3NC(c3ccccc3)C2)cc1 (stereo not given),-0.1,.,9.7*,13.6,-13.6,2.6,7.0*
O=C(c1ccc(-c2cc(Cl)ccc2Cl)o1)N1CCOCC1,2.5,5.9,8.8*,12.3,-12.3,3.3,2.1
C/C(=N\Nc1ccc([N+](=O)[O-])cc1)c1cccc(N)c1,9.9,.,2.9,-3.4,3.4,.,.
O=[N+]([O-])c1ccc(C(=S)N2CCN(c3ccc(F)cc3)CC2)cc1,1.7,-11.7,0.5,19.7,-19.7,.,.
COc1ccc(C(=O)Cc2nnc(C)s2)cc1,7.2,.,9.1*,-13.3,13.4,5.9,11.6*
COc1ccc(C2=Nn3c(nnc3-c3ccccc3OC)SC2)cc1OC,55.0*,60.3*,15.5*,-9.1,9.1,15.9*,12.1*
COc1ccccc1/C=C/CN1CCC(n2nccc2NC(=O)C2CC2)CC1,?,-1.8,0.4,0.8,-0.8,.,.
COCCNC(=S)N1C[C@H]2CON(C)[C@H]2C[C@H]1c1ccccc1Br,.,.,-4.6,.,.,.,.
CCOC(=O)Cn1cc(CN2CCS(=O)(=O)N(Cc3ccc(F)cc3)C(C(=O)OC)C2)nn1 (stereo not given),.,.,8.5*,.,.,0.4,-0.4
N#Cc1ccccc1OCC(=O)Nc1ccc2c(c1)OCO2,-2.5,4.4,9.0*,.,.,17.6*,7.6*
CCCn1c(=O)c2c(nc3n2CCCN3CCc2ccccc2)n(C)c1=O,-1.8,.,-2.5,8.6,-8.6,.,.
CN(Cc1nc2ccccc2c(=O)[nH]1)C(=O)c1cc(-c2ccc(Br)cc2)nc2ccccc12,-4.0,20.4,2.6,34.2,-34.2,.,.
Cc1ccc(OCC(=O)Nc2cccc(C)n2)c(C)c1,2.7,1.9,10.5*,-3.3,3.3,2.8,11.6*
N#C/C(=C/c1ccco1)c1nc2ccccc2s1,-8.3,.,17.9*,-17.8,17.8,9.3*,13.7*
Cc1ccnc(N(C(=O)c2cccs2)C(=O)c2cccs2)c1,-0.1,10.6,10.6*,-14.0,14.0,8.3*,6.8*
COc1cc(/C=C/C(=O)OCC(=O)Nc2ccc(Cl)cn2)ccc1O,?,-7.6,10.2*,4.0,-4.0,3.9,1.3
SMILES,Vif imaging,H9c2 TAG inh,SMARCA2 act,SR-BI HDL uptake,SR-BI DiI-HDL act,SMARCA2 conf,VP16 Luc act
COC(=O)N1C[C@H](Oc2cccc3ccccc23)[C@H]2C[C@@H]1c1ccccc1O2,.,.,-0.9,.,.,.,.
Cc1ccc(N=Cc2cc(Cl)cc(Cl)c2O)nc1,3.0,.,-2.4,-25.2,25.2,.,.
COc1ccc(S(=O)(=O)N2CCOCC2)cc1NC(=O)CCCSc1ccccc1,.,-12.5,9.3*,.,.,-1.6,1.6
Cc1cccc(NC(=O)CN2C(=O)N/C(=C/c3ccc(C)o3)C2=O)c1,-1.0,.,9.1*,14.5,-14.5,2.3,1.4
CCOC(=O)c1ccc(Oc2c(C)oc3cc(OS(C)(=O)=O)ccc3c2=O)cc1,-7.7,.,-3.2,29.2,-29.2,.,.
CN(C)CCNc1ccc(CO)c2oc3ccc(O)cc3c(=O)c12,1.5,85.4,10.8*,4.4,-4.4,12.8*,4.2
CN(C)Cc1ccc(CNC(=O)c2ccc(Cl)c(S(=O)(=O)NC3CC3)c2)cc1,-4.2,13.6,9.0*,5.2,-5.2,0.3,2.9
CCN(CC)CCC(c1ccc(N(C)C)cc1)c1c(OC)cc(OC)c2c(-c3ccccc3)cc(=O)oc12 (stereo not given),-6.2,29.6,-0.3,-19.2,19.2,.,.
O=CNc1cc(-c2ccc(C(=O)NC3CC3)cc2)cn2c(-c3ccc(F)cc3)cnc12,-7.0,-2.6,2.5,.,.,.,.
COC(=O)[C@]12C[C@H](CC(=O)NCCC(C)C)C(=O)N(Cc3ccccc3)C1=C[C@H](C(C)C)O[C@@H]2C1CC1,.,.,-7.2,.,.,.,.
O=C1/C(=C/c2cccnc2)SC(=S)N1CCc1ccccc1,-5.8,-20.6,8.7*,0.2,-0.2,0.8,1.4
Clc1nc(Oc2ccccc2)nc(-c2cn(-c3ccccc3)c3ccccc23)n1,-8.2,-4.4,0.5,12.4,-12.4,.,.
Cc1ccc(S(=O)(=O)/N=C(/c2ccccc2)N2CCOCC2)cc1,1.5,5.3,8.2*,-15.2,15.2,-2.1,0.8
Cc1cc(O)cc(=O)n1-c1cccc(Br)c1,.,.,-2.6,.,.,.,.
O=[N+]([O-])c1cccc(-c2ccc(C(=S)N3CCN(c4ccc(F)cc4)CC3)o2)c1,-4.8,.,9.1*,9.2,-9.2,0.0,-0.9
O=[N+]([O-])c1cccc(C2CC(c3ccccc3)=NN2c2ccccc2)c1 (stereo not given),-0.8,.,0.3,42.9,-42.9,.,.
Cc1ccc(C(=O)Nc2cccc(-c3ccc(N4CCOCC4)nn3)c2)cc1,11.4,2.1,-1.1,16.6,-16.6,.,.
O=C(NCCc1ccc(Cl)cc1)c1ccc2nccnc2c1,7.4,2.7,9.4*,-4.2,4.2,9.6*,9.9*
Cn1nc([N+](=O)[O-])nc1S(C)(=O)=O,6.9,31.3,51.6*,-19.3,19.3,48.9*,0.3
Cc1ccccc1NC(=O)OCCCN1C(=O)CCC12CCC(C)CC2 (stereo not given),.,.,-2.9,.,.,.,.
COc1cc(OC)cc(-c2nc3ccccc3s2)c1,-1.9,.,8.2*,28.4,-28.4,11.3*,4.5
O=C(NC(=S)NCc1nc2ccccc2[nH]1)c1ccc(F)cc1,17.7,-1.3,9.9*,-25.8,25.8,6.7,3.6
CCOc1ccc(/C=C/C2=CC(C)(C)NC(=S)N2)cc1,-7.0,-0.2,-2.7,68.7,-68.7,.,.
